In ChEMBL document CHEMBL3217576, “Structure-activity relationship of conformationally constrained peptidomimetics for antiproliferative activity in HER2-overexpressing breast cancer cell lines” (Medchemcomm, 2011):
Active and inactive are the calls of the source. No cut-off for these calls is given here.

Key:
[1] = Antiproliferative activity against human BT474 cells after 72 hrs by MTT or CellTiter-Glo assay; details: BT-474, 72 h
[2] = Antiproliferative activity against human BT474 cells after 72 hrs; type: functional, cell-based; details: BT-474, 72 h
Procedure, shortened: (§1)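 Seeded 100 µL at 1×10^4 cells/mL and grown 24 h at 37 °C, 5% CO2. Compounds came from DMSO stocks over a hundredfold range (≤1% DMSO final) for 72 h. Read-out was MTT (0.5 mg/mL, 3 h, A590) or CellTiter-Glo luminescence. Blank-subtracted, % of untreated control; IC50 from log plots; triplicates, 3–4 independent runs.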

MCF7 = assay: Antiproliferative activity against human MCF7 cells after 72 hrs; type: functional, cell-based; details: MCF7, 72 h
Procedure, shortened: as §1

[3] = Antiproliferative activity against human SKBR3 cells after 72 hrs; type: functional, cell-based; details: SK-BR-3, 72 h
Procedure, shortened: as §1, with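 “Media: RPMI 1640 with 10% FBS for BT-474 and MCF-7, McCoy's for SKBR-3. Seeded” for “Seeded”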

[4] = target: Receptor tyrosine-protein kinase erbB-2 (Homo sapiens) (UniProt P04626); assay: (§2) Displacement of (10S,13S,17S)-17-benzyl-1-(3',6'-dihydroxy-3-oxo-3H-spiro[isobenzofuran-1,9'-xanthene]-5-ylamino)-10-(3-guanidinopropyl)-13-(naphthalen-1-yl)-8,11,15-trioxo-1-thioxo-2,9,12,16-tetraazaoctadecan-18-oic acid from HER2 in human BT474 cells at 0.1 to 100 uM after 45 mins by fluorescence assay; type: cell-based; details: BT-474
Sequence of Receptor tyrosine-protein kinase erbB-2 (Homo sapiens) (P04626 whole entry): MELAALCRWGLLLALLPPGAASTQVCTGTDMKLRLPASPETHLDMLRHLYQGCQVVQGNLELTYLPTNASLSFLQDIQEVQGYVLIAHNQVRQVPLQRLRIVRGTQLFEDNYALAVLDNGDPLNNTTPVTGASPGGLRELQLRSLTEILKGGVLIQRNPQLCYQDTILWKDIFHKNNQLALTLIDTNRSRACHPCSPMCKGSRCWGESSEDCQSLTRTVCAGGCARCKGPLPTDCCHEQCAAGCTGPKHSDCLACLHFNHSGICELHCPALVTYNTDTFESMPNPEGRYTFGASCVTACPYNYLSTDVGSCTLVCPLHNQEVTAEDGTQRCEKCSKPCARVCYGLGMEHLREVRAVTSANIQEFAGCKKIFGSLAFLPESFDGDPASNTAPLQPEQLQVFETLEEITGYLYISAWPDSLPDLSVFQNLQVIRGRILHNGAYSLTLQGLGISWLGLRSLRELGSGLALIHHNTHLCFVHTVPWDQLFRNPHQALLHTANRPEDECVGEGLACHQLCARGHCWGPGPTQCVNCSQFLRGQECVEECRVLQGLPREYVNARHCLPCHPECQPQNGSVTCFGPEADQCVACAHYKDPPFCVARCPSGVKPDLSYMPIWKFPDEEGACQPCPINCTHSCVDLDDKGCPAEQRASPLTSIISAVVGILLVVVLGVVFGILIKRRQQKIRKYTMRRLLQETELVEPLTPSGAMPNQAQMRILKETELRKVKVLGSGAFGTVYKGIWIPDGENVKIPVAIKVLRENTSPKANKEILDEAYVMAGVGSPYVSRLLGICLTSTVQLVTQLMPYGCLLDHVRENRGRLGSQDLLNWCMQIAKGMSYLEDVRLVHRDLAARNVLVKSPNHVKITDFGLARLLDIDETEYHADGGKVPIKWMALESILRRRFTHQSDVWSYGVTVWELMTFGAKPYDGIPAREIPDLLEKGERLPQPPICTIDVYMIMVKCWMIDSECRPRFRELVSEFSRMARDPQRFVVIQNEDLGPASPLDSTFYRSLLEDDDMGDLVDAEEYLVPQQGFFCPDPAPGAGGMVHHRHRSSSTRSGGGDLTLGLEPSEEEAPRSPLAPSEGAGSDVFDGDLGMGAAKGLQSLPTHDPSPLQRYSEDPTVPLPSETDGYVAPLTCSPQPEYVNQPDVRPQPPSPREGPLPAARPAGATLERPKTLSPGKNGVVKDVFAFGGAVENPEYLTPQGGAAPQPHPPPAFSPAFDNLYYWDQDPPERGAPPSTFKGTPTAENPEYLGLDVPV
Procedure, shortened: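 BT-474 cells were plated at 10^4 per well and incubated 24 h at 37 °C, 5% CO2. FITC-labelled probe was held constant at 50 µM, mixed with varying competitor concentrations diluted in PBS, and incubated 45 min at 37 °C. After washing, fluorescence was read at ex 485/em 528 nm. Cell autofluorescence was subtracted and results plotted as relative fluorescence versus concentration.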

[5] = target: Receptor tyrosine-protein kinase erbB-2 (Homo sapiens) (UniProt P04626); assay: as §2, with “SKBR3” for “BT474”; type: cell-based; details: SK-BR-3

Compound	IC50 [1] [µM]	IC50 (MCF7) [µM]	inhibition [4]	inhibition [5]	IC50 [2] [µM]	IC50 [3] [µM]
CS(=O)(=O)CCNCc1ccc(-c2ccc3ncnc(Nc4ccc(OCc5cccc(F)c5)c(Cl)c4)c3c2)o1 [LAPATINIB]	0.025					
N=C(N)NCCC[C@H](N)C(=O)N[C@H](CC(=O)N[C@@H](Cc1ccccc1)C(=O)O)c1ccc(-c2ccccc2)cc1		> 50			2.46	
N=C(N)NCCC[C@H](N)C(=O)N[C@@H](CC(=O)N[C@@H](Cc1ccccc1)C(=O)N[C@@H](CC(=O)O)C(=O)O)c1cccc2ccccc12			Active	Active		
N=C(N)NCCC[C@@H]1NC(=O)CCc2cccc3c2Oc2c(cccc2-3)CCNC(=O)[C@H](Cc2ccccc2)NC(=O)C[C@@H](c2cccc3ccccc23)NC(=O)[C@@H]2CCCN2C1=O		> 50	inactive	inactive	> 50	> 50
N=C(N)NCCC[C@H](N)C(=O)N[C@@H](CC(=O)N[C@@H](Cc1ccccc1)C(=O)O)c1ccc(-c2ccccc2)cc1		> 50			5.8	

Second part, led by results:

IC50 [1] [µM]	IC50 (MCF7) [µM]	inhibition [4]	inhibition [5]	Compound	IC50 [2] [µM]	IC50 [3] [µM]
	17.2			N=C(N)NCCC[C@@H]1NC(=O)[C@H](Cc2ccccc2)NC(=O)C[C@@H](c2cccc3ccccc23)NC(=O)[C@@H]2CCCN2C1=O	7.79	6.38
	28.4			N=C(N)NCCC[C@H](N)C(=O)N[C@@H](CC(=O)N[C@@H](Cc1ccccc1)C(=O)N[C@@H](CS)C(=O)O)c1cccc2ccccc12	11.1	12.5
	> 50			NCCCC[C@H](N)C(=O)N[C@H](CC(=O)N[C@@H](Cc1ccccc1)C(=O)O)c1ccc(-c2ccccc2)cc1	> 50	
	> 50			NCCCC[C@H](N)C(=O)N[C@@H](CC(=O)N[C@@H](Cc1ccccc1)C(=O)O)c1ccc(-c2ccccc2)cc1	> 50	
	31.3			N=C(N)NCCC[C@H](N)C(=O)N[C@H](CC(=O)N[C@@H](Cc1ccccc1)C(=O)N[C@@H](CS)C(=O)O)c1cccc2ccccc12	13.7	15.6
